Results: BindingDB's records for doi:10.1021/jm960868t (Organix, 1997)

Target: Sodium-dependent dopamine transporter (Macaca fascicularis, UniProt Q9GJT6)
Assay: Inhibition of [3H]WIN-35428 binding to dopamine transporter using of Cynomolgus monkey caudate-putamen
In short: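 Caudate-putamen membranes (washed in 50 mM Tris-HCl pH 7.4, 3800g spins) incubated at 4 mg original wet tissue/mL with 0.3 nM [3H]WIN35,428 and 7–14 competitor concentrations in 50 mM Tris-HCl/100 mM NaCl pH 7.4, 2 h at 0–4 °C. Filtered on BSA-soaked GF/B filters, scintillation counting. Nonspecific binding defined with 30 μM (–)-cocaine. IC50 computed by EBDA; independent experiments in triplicate.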

Chain of Sodium-dependent dopamine transporter (Q9GJT6 whole entry): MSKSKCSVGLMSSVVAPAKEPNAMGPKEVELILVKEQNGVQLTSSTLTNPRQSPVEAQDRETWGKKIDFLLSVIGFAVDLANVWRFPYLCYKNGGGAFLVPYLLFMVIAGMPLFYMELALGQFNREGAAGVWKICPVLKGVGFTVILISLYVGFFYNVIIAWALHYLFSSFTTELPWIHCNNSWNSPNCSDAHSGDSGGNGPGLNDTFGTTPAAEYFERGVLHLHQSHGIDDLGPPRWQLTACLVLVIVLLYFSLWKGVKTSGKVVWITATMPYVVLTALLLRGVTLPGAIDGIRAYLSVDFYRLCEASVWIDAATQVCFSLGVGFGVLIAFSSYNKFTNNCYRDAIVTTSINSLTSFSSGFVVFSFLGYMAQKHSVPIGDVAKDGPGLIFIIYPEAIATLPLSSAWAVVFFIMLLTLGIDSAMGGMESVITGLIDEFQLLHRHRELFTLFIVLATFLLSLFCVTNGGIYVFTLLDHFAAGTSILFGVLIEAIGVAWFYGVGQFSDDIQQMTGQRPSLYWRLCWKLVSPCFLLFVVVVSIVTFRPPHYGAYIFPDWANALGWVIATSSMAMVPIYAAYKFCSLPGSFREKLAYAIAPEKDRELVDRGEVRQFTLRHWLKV

Row | Compound | IC50 [µM]
1 | COC(=O)[C@@H]1C2CCC(C[C@@H]1OC(c1ccc(F)cc1)c1ccc(F)cc1)N2CCCN1CC[S][Re]2(=[O])[S]CC[N]2C(=O)C1 (some centres not stated) | 0.343
2 | COC(=O)C1C(c2ccc(Cl)c(Cl)c2)CC2CCC1N2CCC[N+]12CC[S][Re]13(=[O])[S]CC[N]3C(=O)C2 (stereo not drawn) [[N-[2-[(3'-N'-Propyl-3''beta-(3,4-dichlorophenyl)tropane-2''beta-carboxylic acid methyl ester)(2-mercaptoethyl)amino]acetyl]-2-aminoethanethiolato]rhenium(V) oxide] | 0.0372
